Reference: ChEMBL document CHEMBL4330057, “Second generation of diazachrysenes: Protection of Ebola virus infected mice and mechanism of action” (Eur J Med Chem, 2019)
Activity calls are given as the source filed them.

Columns and labels:
Ebolavirus = assay: Antiviral activity against Ebolavirus H. sapiens-wt/1995/Kikwit-9510621 infected in African green monkey Vero cells assessed as inhibition of viral infection pretreated for 2 hrs followed by viral infection and measured after 48 hrs by EboV GP immunostaining based high content imaging analysis; assay type: functional, organism-based; conditions: Orthoebolavirus, H. sapiens-wt/1995/Kikwit-9510621, Vero
[1] = Toxicity in 6 hrs post fertilized zebrafish embryo assessed as tail detachment up to 50 uM up to 120 hrs post fertilization by inverted microscopic method; set-up: species or system Danio rerio; conditions: in vivo
[2] = Toxicity in 6 hrs post fertilized zebrafish embryo assessed as teratogenic effect by measuring malformation of head up to 50 uM up to 120 hrs post fertilization by inverted microscopic method; assay type: tissue-based, Danio rerio; conditions: in vivo
[3] = Toxicity in 6 hrs post fertilized zebrafish embryo assessed as teratogenic effect by measuring malformation of eyes up to 50 uM up to 120 hrs post fertilization by inverted microscopic method; set-up: species or system Danio rerio; conditions: in vivo
[4] = Toxicity in 6 hrs post fertilized zebrafish embryo assessed as teratogenic effect by measuring malformation of sacculi/otoliths up to 50 uM up to 120 hrs post fertilization by inverted microscopic method; set-up: species or system Danio rerio; conditions: in vivo
[5] = Toxicity in 6 hrs post fertilized zebrafish embryo assessed as teratogenic effect by measuring malformation of notochord up to 50 uM up to 120 hrs post fertilization by inverted microscopic method; assay type: tissue-based, Danio rerio; conditions: in vivo
[6] = Toxicity in 6 hrs post fertilized zebrafish embryo assessed as teratogenic effect by measuring malformation of tail up to 50 uM up to 120 hrs post fertilization by inverted microscopic method; assay type: tissue-based, Danio rerio; conditions: in vivo
[7] = Toxicity in 6 hrs post fertilized zebrafish embryo assessed as teratogenic effect by measuring scoliosis up to 50 uM up to 120 hrs post fertilization by inverted microscopic method; set-up: species or system Danio rerio; conditions: in vivo
[8] = Toxicity in 6 hrs post fertilized zebrafish embryo assessed as teratogenic effect by measuring effect on heart beat frequency up to 50 uM up to 120 hrs post fertilization by inverted microscopic method; set-up: species or system Danio rerio; conditions: in vivo
[9] = Toxicity in 6 hrs post fertilized zebrafish embryo assessed as teratogenic effect by measuring effect on blood circulation up to 50 uM up to 120 hrs post fertilization by inverted microscopic method; set-up: species or system Danio rerio; conditions: in vivo
[10] = Toxicity in 6 hrs post fertilized zebrafish embryo assessed as teratogenic effect by measuring pericardial edema up to 50 uM up to 120 hrs post fertilization by inverted microscopic method; set-up: species or system Danio rerio; conditions: in vivo
[11] = Toxicity in 6 hrs post fertilized zebrafish embryo assessed as teratogenic effect by measuring yolk edema up to 50 uM up to 120 hrs post fertilization by inverted microscopic method; set-up: species or system Danio rerio; conditions: in vivo
[12] = Toxicity in 6 hrs post fertilized zebrafish embryo assessed as teratogenic effect by measuring yolk absorption up to 50 uM up to 120 hrs post fertilization by inverted microscopic method; set-up: species or system Danio rerio; conditions: in vivo
[13] = Toxicity in 6 hrs post fertilized zebrafish embryo assessed as teratogenic effect by measuring liver morphology and color up to 50 uM up to 120 hrs post fertilization by inverted microscopic method; assay type: tissue-based, Danio rerio; conditions: in vivo
[14] = Toxicity in 6 hrs post fertilized zebrafish embryo assessed as teratogenic effect by measuring growth retardation up to 50 uM up to 120 hrs post fertilization by inverted microscopic method; set-up: species or system Danio rerio; conditions: in vivo
[15] = Hepatotoxicity in 6 hrs post fertilized transgenic l-fabp:EGFP zebrafish embryo assessed as change in liver area index up to 30 uM up to 120 hrs post fertilization by fluorescence assay; assay type: toxicity, Danio rerio; conditions: in vivo
In short: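 Tg(l-fabp:EGFP) zebrafish embryos exposed from 6 hpf. At 120 hpf, liver area index (liver area/lateral body area) and liver fluorescence assessed by in vivo imaging.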

[16] = Hepatotoxicity in 72 hrs post fertilized transgenic l-fabp:EGFP zebrafish embryo assessed as change in liver fluorescence up to 80 uM up to 120 hrs post fertilization by fluorescence assay; assay type: toxicity, Danio rerio; conditions: in vivo
In short: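 Transgenic Tg(l-fabp:EGFP) zebrafish with fluorescent liver, exposed to compound added at 72 hpf. Liver imaged in vivo at 120 hpf. Read-outs were liver fluorescence and liver area index (liver area divided by lateral body area).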

[17] = Myelotoxicity in 6 hrs post fertilized transgenic mpx:GFP zebrafish embryo assessed as reduction in neutrophil occurrence at >= 80 uM measured at 72 hrs hrs post fertilization by fluorescence assay; set-up: species or system Danio rerio
Zaire ebolavirus = assay: Antiviral activity against VSV pseudotyped Ebolavirus Mayinga expressing GFP infected in human HeLa cells assessed as inhibition of viral infection at 10 uM pre-incubated for 2 hrs followed by viral infection and measured after 8 hrs by cell mask deep red staining based assay; assay type: functional, organism-based; conditions: 1976
In short: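 HeLa cells pretreated 2 h with compound, then infected with rVSV-EBOV-GP-GFP (8 h) or VSV-GFP (6 h), and stained with Cell Mask Deep Red. Relative inhibition = 1 minus (% GFP-expressing cells normalised to mock). Mean ± SD of three replicates, representative of three independent experiments.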

HeLa [18] = assay: Induction of lysosomotropism in human HeLa cells infected with Ebolavirus assessed as increase in fluorescence intensity of acid compartments at 10 uM for 1 hr by Lysosensor DND189 staining based assay; assay type: functional, cell-based
In short: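 HeLa cells were pretreated 1 h with compound (Bafilomycin A1 at 0.01 μM as acidification control), then stained with LysoSensor DND 189 for 10 min and washed. Live imaging at Ex/Em 443/505 nm. Fluorescence intensity per area was quantified by image analysis. Eight wells per point, about 3000 cells/well, mean ± SD, three independent experiments.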

HeLa [19] = assay: Induction of lysosomotropism in human HeLa cells infected with Ebolavirus assessed as increase in lysosome concentration in juxtanuclear region at 10 uM for 2 hrs by acridine orange staining based assay; assay type: functional, cell-based
In short: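 HeLa cells were pretreated with compound for 2 h, then given acridine orange for 30 min and washed. Red AO fluorescence in acidic compartments was imaged, and total intensity and average area were scored by high-content imaging. Eight wells per point, about 3000 cells/well, mean ± SD, representative of three independent experiments.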

[20] = target: Cathepsin B (Homo sapiens) (UniProt P07858); assay: Inhibition of cathepsin B activity in human HeLa cells at 10 uM after 12 hrs by magic red substrate based fluorescence assay; assay type: cell-based
In short: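 HeLa cells were exposed to compound for 12 h, then given the Magic Red cathepsin B peptide reporter, washed, and imaged at Ex/Em 590/630. Total intensity and average area of red fluorescence were scored by high-content analysis. Eight wells per point, about 3000 cells/well, mean ± SD, three independent experiments.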

HeLa [21] = assay: Inhibition of lysosome fusion with autophagosome in human HeLa cells harboring GFP-LC3 assessed as increase in GFP-LC3-2 clustering at <50 uM after 6 hrs by Western blot analysis; assay type: functional, subcellular
In short: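 HeLa cells were exposed to compound for 6 h, then lysed and analysed by Western blot.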

CCN(CC)CCCC(C)Nc1ccnc2cc(Cl)ccc12 (stereo not drawn) [CHLOROQUINE]
active: Activity (Zaire ebolavirus) | Activity (HeLa [19])
16 µM: EC50 (Ebolavirus)
inactive: Activity (HeLa [18]) | inhibition [20] | inhibition (HeLa [21])
Toxic: Activity [15] | Activity [16] | Activity [17]
Non-Toxic: Activity [1] | Activity [2] | Activity [3] | Activity [4] | Activity [5] | Activity [6] | Activity [7] | Activity [8] | Activity [9] | Activity [10] | Activity [11] | Activity [12] | Activity [13] | Activity [14]
